Laboratory results from ChEMBL document CHEMBL1153264, “(1,2,3-Triazol-4-yl)benzenamines: synthesis and activity against VEGF receptors 1 and 2” (Bioorg Med Chem Lett, 2009).

Columns and labels:
[1] = target: T1, Vascular endothelial growth factor receptor 2 (Homo sapiens, UniProt P35968); assay: Inhibition of VEGFR2 by HTRF assay in presence of 2 uM ATP
Procedure, shortened: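 HTRF kinase assay with KDR enzyme (3–4 ng) and biotinylated pGAT substrate. ATP added to start, 45 min at RT. Stopped with EDTA/KF buffer plus Eu-cryptate anti-phosphotyrosine antibody, 2 h RT, then HTRF read. IC50 from 10-point log concentration curves, mean of at least two duplicate runs.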

[2] = target: Vascular endothelial growth factor receptor 1 (Homo sapiens, UniProt P17948); assay: Inhibition of VEGFR1 by HTRF assay
[3] = target: T1, Vascular endothelial growth factor receptor 2; assay: Inhibition of VEGF-induced phosphorylation of VEGFR2 by cell-based ELISA
[4] = target: T1, Vascular endothelial growth factor receptor 2; assay: Binding affinity to VEGFR2 at IC50 in presence of ATP
Procedure, shortened: (§1)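 ATP competition assay with VEGFR-2. Five concentrations of ³²P ATP across 0-100 µM, each incubated with enzyme for 45 min at RT. Inhibitor was absent or present at two fixed levels.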

[5] = target: T1, Vascular endothelial growth factor receptor 2; assay: Binding affinity to VEGFR2 at IC90 in presence of ATP; procedure, shortened: as §1
[6] = target: Insulin-like growth factor 1 receptor (Homo sapiens) (UniProt P08069); assay: Inhibition of IGF1R at 10 uM
[7] = target: Insulin receptor (Homo sapiens) (UniProt P06213); assay: Inhibition of IR at 10 uM
[8] = target: Fibroblast growth factor receptor 1 (Homo sapiens) (UniProt P11362); assay: Inhibition of FGFR1 at 10 uM
Fibroblast growth factor receptor 1 (Homo sapiens), sequence (P11362 22-822 limits assumed): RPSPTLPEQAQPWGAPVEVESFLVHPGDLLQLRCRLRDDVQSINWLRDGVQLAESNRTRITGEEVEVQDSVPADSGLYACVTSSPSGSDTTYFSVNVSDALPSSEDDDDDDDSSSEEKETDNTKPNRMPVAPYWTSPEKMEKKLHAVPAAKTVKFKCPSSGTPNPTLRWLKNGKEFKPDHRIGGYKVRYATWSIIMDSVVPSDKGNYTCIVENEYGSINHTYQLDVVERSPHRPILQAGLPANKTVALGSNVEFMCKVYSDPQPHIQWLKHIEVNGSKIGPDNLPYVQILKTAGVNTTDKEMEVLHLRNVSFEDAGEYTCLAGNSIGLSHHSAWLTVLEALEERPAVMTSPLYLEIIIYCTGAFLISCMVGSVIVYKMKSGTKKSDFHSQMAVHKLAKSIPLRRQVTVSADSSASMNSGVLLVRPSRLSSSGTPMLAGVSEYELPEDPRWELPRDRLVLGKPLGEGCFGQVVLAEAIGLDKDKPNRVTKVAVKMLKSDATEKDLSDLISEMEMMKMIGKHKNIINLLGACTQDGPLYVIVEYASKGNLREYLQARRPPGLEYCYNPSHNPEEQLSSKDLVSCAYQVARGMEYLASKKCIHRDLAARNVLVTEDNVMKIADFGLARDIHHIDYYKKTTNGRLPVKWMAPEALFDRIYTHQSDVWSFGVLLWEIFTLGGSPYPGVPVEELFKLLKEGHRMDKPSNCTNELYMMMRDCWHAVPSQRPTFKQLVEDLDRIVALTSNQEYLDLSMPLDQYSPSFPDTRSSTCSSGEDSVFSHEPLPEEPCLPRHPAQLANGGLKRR

[9] = target: Receptor-type tyrosine-protein kinase FLT3 (Homo sapiens) (UniProt P36888); assay: Inhibition of Flt3 at 10 uM
Receptor-type tyrosine-protein kinase FLT3 (Homo sapiens), sequence (P36888 whole entry): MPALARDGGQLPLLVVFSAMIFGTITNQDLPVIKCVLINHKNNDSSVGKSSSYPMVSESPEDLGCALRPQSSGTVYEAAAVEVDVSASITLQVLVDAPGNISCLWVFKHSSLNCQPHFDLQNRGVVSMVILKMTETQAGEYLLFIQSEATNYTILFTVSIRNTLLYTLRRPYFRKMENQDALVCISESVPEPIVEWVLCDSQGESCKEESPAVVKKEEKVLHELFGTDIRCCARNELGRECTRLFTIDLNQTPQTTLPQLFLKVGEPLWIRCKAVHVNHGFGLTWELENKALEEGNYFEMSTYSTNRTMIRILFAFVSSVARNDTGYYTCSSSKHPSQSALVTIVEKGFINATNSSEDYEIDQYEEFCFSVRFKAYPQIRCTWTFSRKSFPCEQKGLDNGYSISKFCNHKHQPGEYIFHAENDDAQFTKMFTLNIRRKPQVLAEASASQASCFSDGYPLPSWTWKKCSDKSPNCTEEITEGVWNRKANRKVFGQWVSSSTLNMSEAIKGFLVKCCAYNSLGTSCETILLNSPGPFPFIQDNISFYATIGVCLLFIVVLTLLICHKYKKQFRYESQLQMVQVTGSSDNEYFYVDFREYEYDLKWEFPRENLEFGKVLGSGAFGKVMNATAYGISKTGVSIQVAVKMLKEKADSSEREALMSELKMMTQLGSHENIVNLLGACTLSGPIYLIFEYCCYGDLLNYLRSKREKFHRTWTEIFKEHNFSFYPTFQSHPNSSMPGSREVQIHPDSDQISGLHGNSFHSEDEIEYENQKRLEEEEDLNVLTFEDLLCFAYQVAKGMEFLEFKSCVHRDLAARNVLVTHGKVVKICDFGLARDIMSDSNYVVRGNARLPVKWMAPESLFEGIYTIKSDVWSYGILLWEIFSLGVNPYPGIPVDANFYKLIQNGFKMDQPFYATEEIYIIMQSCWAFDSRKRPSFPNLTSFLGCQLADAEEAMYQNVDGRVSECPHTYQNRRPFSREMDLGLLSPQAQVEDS

[10] = target: Epidermal growth factor receptor (Homo sapiens) (UniProt P00533); assay: Inhibition of EGFR at 10 uM
Epidermal growth factor receptor (Homo sapiens), sequence (P00533 whole entry): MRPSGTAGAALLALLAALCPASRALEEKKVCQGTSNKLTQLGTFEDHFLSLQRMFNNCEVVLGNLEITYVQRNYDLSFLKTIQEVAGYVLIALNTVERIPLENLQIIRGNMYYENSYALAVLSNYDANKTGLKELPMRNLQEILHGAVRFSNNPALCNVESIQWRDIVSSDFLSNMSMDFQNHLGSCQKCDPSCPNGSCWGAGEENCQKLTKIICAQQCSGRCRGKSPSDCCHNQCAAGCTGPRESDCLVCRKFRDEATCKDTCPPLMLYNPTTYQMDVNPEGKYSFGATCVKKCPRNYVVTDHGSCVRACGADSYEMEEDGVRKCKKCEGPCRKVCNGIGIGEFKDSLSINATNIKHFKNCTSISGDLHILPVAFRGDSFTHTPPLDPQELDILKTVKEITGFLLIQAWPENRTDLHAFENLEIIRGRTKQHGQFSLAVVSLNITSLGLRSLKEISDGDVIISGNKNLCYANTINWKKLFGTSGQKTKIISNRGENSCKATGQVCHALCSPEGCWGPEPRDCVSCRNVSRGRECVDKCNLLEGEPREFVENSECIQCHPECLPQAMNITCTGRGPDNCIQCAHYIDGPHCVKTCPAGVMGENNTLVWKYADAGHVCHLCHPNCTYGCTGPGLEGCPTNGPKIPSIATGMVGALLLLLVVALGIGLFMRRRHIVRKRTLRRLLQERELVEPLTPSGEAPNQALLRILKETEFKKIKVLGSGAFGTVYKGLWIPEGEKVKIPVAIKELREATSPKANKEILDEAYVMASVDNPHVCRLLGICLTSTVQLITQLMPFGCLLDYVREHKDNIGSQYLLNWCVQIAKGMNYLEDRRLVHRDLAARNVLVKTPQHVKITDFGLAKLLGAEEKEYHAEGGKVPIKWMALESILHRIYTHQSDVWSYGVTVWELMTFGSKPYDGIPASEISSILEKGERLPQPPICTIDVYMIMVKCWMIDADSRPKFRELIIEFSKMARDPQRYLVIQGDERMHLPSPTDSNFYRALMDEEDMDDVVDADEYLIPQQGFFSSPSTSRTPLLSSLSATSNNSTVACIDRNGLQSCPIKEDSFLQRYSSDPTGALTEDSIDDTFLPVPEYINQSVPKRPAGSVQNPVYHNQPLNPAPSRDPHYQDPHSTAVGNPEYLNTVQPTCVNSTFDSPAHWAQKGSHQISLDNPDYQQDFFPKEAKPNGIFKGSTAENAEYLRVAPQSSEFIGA

[11] = target: Receptor tyrosine-protein kinase erbB-2 (Homo sapiens) (UniProt P04626); assay: Inhibition of ErbB2 at 10 uM
[12] = target: Hepatocyte growth factor receptor (Homo sapiens) (UniProt P08581); assay: Inhibition of c-Met at 10 uM
[13] = target: Macrophage-stimulating protein receptor (Homo sapiens) (UniProt Q04912); assay: Inhibition of Ron at 10 uM
[14] = Inhibition of PKA at 10 uM
[15] = target: Glycogen synthase kinase-3 beta (Homo sapiens) (UniProt P49841); assay: Inhibition of GSK3-beta at 10 uM
[16] = target: Bcr/Abl fusion protein (Homo sapiens) (UniProt P00519+P11274); assay: Inhibition of Bcr-Abl at 10 uM; format: protein assay
[17] = Inhibition of Bcr-Abl T315 mutant at 10 uM
[18] = target: Cyclin-dependent kinase 1 (Homo sapiens) (UniProt P06493); assay: Inhibition of Cdk1 at 10 uM
[19] = target: Cyclin-dependent kinase 2 (Homo sapiens) (UniProt P24941); assay: Inhibition of Cdk2 at 10 uM
[20] = target: Proto-oncogene tyrosine-protein kinase Src (Homo sapiens) (UniProt P12931); assay: Inhibition of Src at 10 uM
Proto-oncogene tyrosine-protein kinase Src (Homo sapiens), sequence (P12931 2-536 limits assumed): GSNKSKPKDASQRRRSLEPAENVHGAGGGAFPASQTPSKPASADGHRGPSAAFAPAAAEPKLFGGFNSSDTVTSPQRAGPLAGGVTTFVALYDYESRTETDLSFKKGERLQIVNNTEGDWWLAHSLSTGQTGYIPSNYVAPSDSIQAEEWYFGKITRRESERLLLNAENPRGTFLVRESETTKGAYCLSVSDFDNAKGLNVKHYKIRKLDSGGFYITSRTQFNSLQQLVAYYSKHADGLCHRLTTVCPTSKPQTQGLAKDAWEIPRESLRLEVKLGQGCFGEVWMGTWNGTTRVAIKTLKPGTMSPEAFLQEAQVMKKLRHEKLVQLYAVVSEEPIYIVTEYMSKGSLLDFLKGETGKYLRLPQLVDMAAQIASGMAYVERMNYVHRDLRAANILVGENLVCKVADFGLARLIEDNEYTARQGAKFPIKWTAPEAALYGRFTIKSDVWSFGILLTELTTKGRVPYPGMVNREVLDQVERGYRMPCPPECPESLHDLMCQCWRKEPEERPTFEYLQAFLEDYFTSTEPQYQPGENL

[21] = target: T2, Aurora kinase A (Homo sapiens) (UniProt O14965); assay: Inhibition of Aurora A at 10 uM
T2 sequence (whole entry): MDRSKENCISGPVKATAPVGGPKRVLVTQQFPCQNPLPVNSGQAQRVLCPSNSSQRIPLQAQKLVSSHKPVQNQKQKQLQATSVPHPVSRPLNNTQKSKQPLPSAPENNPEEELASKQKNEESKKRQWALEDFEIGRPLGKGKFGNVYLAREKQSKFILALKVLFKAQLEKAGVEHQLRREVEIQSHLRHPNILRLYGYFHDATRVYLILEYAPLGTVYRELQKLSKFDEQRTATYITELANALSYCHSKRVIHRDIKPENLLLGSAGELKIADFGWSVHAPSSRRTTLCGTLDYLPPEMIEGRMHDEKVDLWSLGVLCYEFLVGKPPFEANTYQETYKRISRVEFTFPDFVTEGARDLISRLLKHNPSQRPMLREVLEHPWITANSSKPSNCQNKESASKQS

[22] = target: Aurora kinase B (Homo sapiens) (UniProt Q96GD4); assay: Inhibition of Aurora B at 10 uM
[23] = target: Serine/threonine-protein kinase PLK1 (Homo sapiens) (UniProt P53350); assay: Inhibition of Plk1 at 10 uM

T1 sequence (P35968 whole entry): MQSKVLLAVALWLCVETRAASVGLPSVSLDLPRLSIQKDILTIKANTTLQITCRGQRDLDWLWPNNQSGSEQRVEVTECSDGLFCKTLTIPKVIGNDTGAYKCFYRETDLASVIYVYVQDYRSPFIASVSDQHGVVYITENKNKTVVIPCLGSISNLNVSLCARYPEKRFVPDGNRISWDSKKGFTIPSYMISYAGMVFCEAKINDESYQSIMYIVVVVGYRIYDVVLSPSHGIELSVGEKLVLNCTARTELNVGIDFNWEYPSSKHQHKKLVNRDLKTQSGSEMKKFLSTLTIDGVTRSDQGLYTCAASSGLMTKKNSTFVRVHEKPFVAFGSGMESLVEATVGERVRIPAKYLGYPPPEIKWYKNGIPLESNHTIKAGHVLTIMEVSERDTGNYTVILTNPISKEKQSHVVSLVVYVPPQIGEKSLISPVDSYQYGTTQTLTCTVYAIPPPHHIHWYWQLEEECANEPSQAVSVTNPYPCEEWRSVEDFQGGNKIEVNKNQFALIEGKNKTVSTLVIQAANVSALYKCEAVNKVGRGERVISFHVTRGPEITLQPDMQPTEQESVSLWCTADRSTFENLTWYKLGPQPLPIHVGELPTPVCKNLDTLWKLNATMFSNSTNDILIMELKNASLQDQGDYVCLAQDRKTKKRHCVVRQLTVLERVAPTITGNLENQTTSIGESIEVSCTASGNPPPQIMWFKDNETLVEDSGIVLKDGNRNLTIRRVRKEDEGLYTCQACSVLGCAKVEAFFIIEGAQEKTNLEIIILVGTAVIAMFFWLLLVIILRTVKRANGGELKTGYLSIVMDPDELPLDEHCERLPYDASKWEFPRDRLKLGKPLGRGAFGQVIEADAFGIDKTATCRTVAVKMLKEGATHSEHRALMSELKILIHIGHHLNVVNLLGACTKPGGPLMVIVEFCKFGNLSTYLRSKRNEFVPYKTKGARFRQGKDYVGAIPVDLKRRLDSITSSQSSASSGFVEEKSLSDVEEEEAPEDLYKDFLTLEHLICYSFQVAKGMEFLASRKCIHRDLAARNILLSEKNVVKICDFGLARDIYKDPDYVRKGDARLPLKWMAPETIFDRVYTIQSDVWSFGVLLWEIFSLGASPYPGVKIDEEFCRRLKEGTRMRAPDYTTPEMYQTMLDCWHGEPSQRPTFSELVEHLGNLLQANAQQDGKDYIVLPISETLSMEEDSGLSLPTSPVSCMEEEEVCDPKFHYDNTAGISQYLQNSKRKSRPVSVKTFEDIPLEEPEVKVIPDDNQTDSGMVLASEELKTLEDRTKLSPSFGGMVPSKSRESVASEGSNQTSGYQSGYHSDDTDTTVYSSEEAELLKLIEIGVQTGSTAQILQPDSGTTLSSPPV

IC50 [1] [nM]	IC50 [2] [nM]	IC50 [3] [nM]	Ki [4] [nM]	Ki [5] [nM]	inhibition [6] [%]	inhibition [7] [%]	inhibition [8] [%]	inhibition [9] [%]	inhibition [10] [%]	inhibition [11] [%]	inhibition [12] [%]	inhibition [13] [%]	inhibition [14] [%]	inhibition [15] [%]	inhibition [16] [%]	inhibition [17] [%]	inhibition [18] [%]	inhibition [19] [%]	inhibition [20] [%]	Compound	also measured
87	130	160	120	110	< 30	< 30	< 30	< 30	< 30	< 30	< 30	< 30	< 30	< 30	< 30	< 30	< 30	< 30	< 30	Clc1cccc(-n2cc(-c3ccccc3NCc3ccncc3)nn2)c1	inhibition [21]: < 30%; inhibition [22]: < 30%; inhibition [23]: < 30%
51	66	96	90	80	< 30	< 30	< 30	< 30	< 30	< 30	< 30	< 30	< 30	< 30	< 30	< 30	< 30	< 30	< 30	FC(F)(F)c1cccc(-n2cc(-c3ccccc3NCc3ccncc3)nn2)c1	inhibition [21]: < 30%; inhibition [22]: < 30%; inhibition [23]: < 30%
